Published values from different studies.
Protocols differ between the studies behind these lines.
Target: Serine/threonine-protein kinase DCLK2 (DCLK2, Homo sapiens, UniProt Q8N568)
Residues used in one study (Q8N568 1-766): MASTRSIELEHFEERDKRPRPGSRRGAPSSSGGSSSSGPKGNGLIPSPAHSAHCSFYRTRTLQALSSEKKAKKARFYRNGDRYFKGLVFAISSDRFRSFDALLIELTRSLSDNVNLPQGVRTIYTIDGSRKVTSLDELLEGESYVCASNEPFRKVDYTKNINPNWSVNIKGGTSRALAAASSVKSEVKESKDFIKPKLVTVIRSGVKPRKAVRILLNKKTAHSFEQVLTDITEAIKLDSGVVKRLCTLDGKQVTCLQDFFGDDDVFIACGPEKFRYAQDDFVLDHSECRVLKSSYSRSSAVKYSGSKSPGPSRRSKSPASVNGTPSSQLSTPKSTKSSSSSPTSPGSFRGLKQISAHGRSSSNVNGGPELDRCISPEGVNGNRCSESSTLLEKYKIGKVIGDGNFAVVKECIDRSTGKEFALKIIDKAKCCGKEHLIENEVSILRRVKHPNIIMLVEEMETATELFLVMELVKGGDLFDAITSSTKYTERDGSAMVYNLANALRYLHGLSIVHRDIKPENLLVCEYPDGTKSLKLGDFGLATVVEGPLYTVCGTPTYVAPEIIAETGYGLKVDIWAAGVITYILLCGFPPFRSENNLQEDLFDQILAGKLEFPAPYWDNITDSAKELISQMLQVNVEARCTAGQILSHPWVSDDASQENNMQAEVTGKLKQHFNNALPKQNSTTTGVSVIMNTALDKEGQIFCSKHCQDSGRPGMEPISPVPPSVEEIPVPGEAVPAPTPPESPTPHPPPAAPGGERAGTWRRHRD

For CO[C@@H](C)c1c(Nc2ccc([C@@H](N(C)C(=O)C3CCS(=O)(=O)CC3)C(F)(F)F)cc2)cnc2cc(Cl)nn12, the remaining binding was 95% (cell-free assay, competition with immobilised ligand; 1 µM).
With COc1ncc2cc3ccccc3nc2c1C#N the remaining binding was 94% (cell-free assay, competition with immobilised ligand; 5 µM).
For O=C(NCCCN1CCOCC1)c1ccc(Nc2nccc(-c3cc4ccccc4s3)n2)cc1, the remaining binding was 98% (binding, competition with immobilised ligand; 1 µM).
COc1cnc(Nc2cccc(S(N)(=O)=O)c2)nc1N1CCN(c2ccccc2)C(=O)C1 has a remaining binding of 100% (binding, competition with immobilised ligand; 1 µM).
NS(=O)(=O)c1cc(NC(=O)C2(c3ccccc3Cl)CC2)ccc1Oc1cccc(Cl)c1 has a remaining binding of 74% (cell-free assay, competition with immobilised ligand; 1 µM).
For CC1CCCN1c1nccc(-c2cnn3ncccc23)n1 (stereo not shown), the remaining binding was 100% (binding; 1 µM).
Cn1nc(C(F)(F)F)cc1-c1cnc(N2CCc3cc(S(=O)(=O)Nc4c(F)cc(Cl)cc4F)cc(N4CCCC4=O)c32)nc1 gave a remaining binding of 100% (cell-free assay, competition with immobilised ligand; 1 µM).
The remaining binding of O=C(c1ccc(Nc2nccc(-c3cc4ccccc4s3)n2)cc1)N1CCC(N2CCCC2)CC1 is reported as 97% (binding, competition with immobilised ligand; 1 µM).
With O=C1NC(c2ccccn2)Sc2ccccc21 (stereo not shown) the remaining binding was 92% (cell-free assay, competition with immobilised ligand; 1 µM).
Cc1cnn2ncc(-c3ccnc(N(C)C)n3)c2c1 gave a remaining binding of 100% (binding; 1 µM).
CCOCCn1cc(C(=O)Nc2ccc(-n3nc(-c4cccnc4)cc3C(F)(F)F)cn2)ccc1=O gave a remaining binding of 89% (cell-free assay, competition with immobilised ligand; 1 µM).
COc1cc(C(=O)N2CCC(N3CCN(C)CC3)CC2)ccc1Nc1ncc2c(n1)N(C)c1ccccc1C(=O)N2C gave a remaining binding of 0.45% (binding, competition with immobilised ligand; 10 µM).
O=C(Nc1c[nH]nc1C(=O)NC1CCNCC1)c1cc(F)cc(F)c1 gave a remaining binding of 100% (binding, competition with immobilised ligand; 1 µM).
C=CC(=O)N1CCC(C(=O)NCC(=O)N2CCN(c3nc(-c4cnc(N)nc4C(F)F)nc(N4CCOCC4)n3)CC2)CC1 gave a remaining binding of 98% (binding, competition with immobilised ligand; 1 µM).
O=C(NCCCN1CCOCC1)c1ccc(Nc2ncc(Cl)c(-c3ccc(Cl)s3)n2)cc1 gave a remaining binding of 78% (binding, competition with immobilised ligand; 1 µM).
The remaining binding of CN(CCCC(F)(F)F)c1nccc(-c2cnn3ncccc23)n1 is reported as 88% (binding; 1 µM).
With c1cncc(-c2cccc(Nc3nccc(NC4CCCCC4)n3)c2)c1 the remaining binding was 100% (binding, competition with immobilised ligand; 10 µM).
CN(C)CC#Cc1ccc(OCCCc2sc(N3CCc4cccc(C(=O)Nc5nc6ccccc6s5)c4C3)nc2C(=O)O)c(F)c1 gave a remaining binding of 100% (cell-free assay, competition with immobilised ligand; 1 µM).
The remaining binding of COc1ccnn2ncc(-c3ccnc(N(C)C)n3)c12 is reported as 100% (binding; 1 µM).
